In publication PMC12765261 (Journal of Pharmaceutical Analysis, 2025):
Structures can show the parent of a compound that is named as a salt.

Columns and labels:
Hygroscopicity test = assay type: physicochemical; details: 25 °C/80% RH for 24 h
Outline: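 Co-amorphous samples were held at 25 °C/80% RH for 24 h, and percentage weight gain was calculated, n = 3. Pharmacopeial criteria were applied: a gain above 2% but below 15% counts as hygroscopic.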

Stability experiments = assay type: physicochemical; details: 75% RH for 5 and 10 days
[1] = test system: GLUT4 expression in HepG2 cells; assay: GLUT4 immunofluorescence; assay type: cell-based; details: 2 h pre-treatment before HGHI incubation
Outline: (§1)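 Before the high-glucose/high-insulin step (30 mM glucose, 5 μM insulin, 30 h), cells were pre-treated for 2 h with the PI3K inhibitor LY294002 or the AMPK inhibitor dorsomorphin. They then received test compounds at varying concentrations for 24 h. GLUT4 was immunostained with a rabbit polyclonal primary and a fluorescein-conjugated secondary, with DAPI for nuclei. Cells were imaged by confocal microscopy and GLUT4 signal was quantified.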

[2] = test system: GLUT4 expression in H9c2 cells; assay: GLUT4 immunofluorescence; assay type: cell-based; details: 2 h pre-treatment before HGHI incubation
Outline: as §1

H9c2 cells = assay: Cytotoxicity, MTT assay under HGHI conditions; assay type: cell-based; details: 24 h
Outline: (§2)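 Cell lines were kept in DMEM (25 mM glucose, 10% FBS, 1% penicillin/streptomycin) at 37 °C and 5% CO2. Insulin resistance was induced with 30 mM glucose plus 5 μM insulin for 30 h. Cells were then exposed for 24 h under these conditions to a range of concentrations of the single components, a physical mixture or the co-amorphous system. Viability was read by MTT, n = 3, mean ± SD.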

HepG2 cells = assay: Cytotoxicity, MTT assay under HGHI conditions; assay type: cell-based; details: 24 h
Outline: as §2

Row | Percentage of weight gain (hygroscopicity) (Hygroscopicity test) | Phase stability under high humidity (XRD) (Stability experiments) | SMILES | Effect of inhibitor on GLUT4 fluorescence induced by COA-I [1] | Effect of inhibitor on GLUT4 fluorescence induced by COA-I [2] | Concentrations showing cytotoxicity (H9c2 cells) | Concentrations showing cytotoxicity (HepG2 cells)
1 | 5.36% | remained amorphous | CCOc1ccc(Cc2cc([C@@H]3O[C@H](CO)[C@@H](O)[C@H](O)[C@H]3O)ccc2Cl)cc1 [DAP, Dapagliflozin] | – | – | – | –
2 | – | – | O=c1cc(N2CCOCC2)oc2c(-c3ccccc3)cccc12 [LY294002] | attenuated | attenuated | – | –
3 | 0.86% | – | CCc1ccc(CCOc2ccc(CC3SC(=O)NC3=O)cc2)nc1 (stereo not drawn) [PIO, Pioglitazone] | – | – | higher than 10 μM | higher than 10 μM
4 | – | – | c1cc(-c2cnn3cc(-c4ccc(OCCN5CCCCC5)cc4)cnc23)ccn1 [compound C, dorsomorphin (compound C) dihydrochloride] | attenuated | attenuated | – | –
